The nature of data set [1]: Partition coefficient (logP). The conditions noted are these: octanol/water. The format is physicochemical. In outline: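 Octanol/water partition at pH 7.4, measured by low-volume shake flask. Drug in both the octanol and buffer phases quantified by HPLC.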
Data set [2] deals with SCC-7. Description: Inhibitory concentration against murine SCCVII cell line under hypoxic condition. The conditions noted are these: Mus musculus. The format is functional, cell-based. In outline:
(§1)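 SRB proliferation assay in 96-well plates. SCCVII (200 cells) or HT-29 (1000 cells) seeded in αMEM + 10% FCS with glucose (17 mM final) and 100 μM 2'-deoxycytidine, then attached for 3 h. Cells exposed for 4 h at 37 °C to 2-fold serial dilutions in triplicate, either oxic (20% O2, 5% CO2) or in an anaerobic chamber (<0.001% O2). After washing, cells grew for 5 (oxic) or 6 (anoxic) days before SRB staining. IC50 values are the mean of three independent experiments.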

For data set [3], the system named is SCC-7. Put plainly: Inhibitory concentration against murine SCCVII cell line under aerobic condition. In kind it is functional, cell-based. The settings on record: Mus musculus. In outline: as §1
For data set [4], the system named is SCC-7. Put plainly: Interexperimental ratio of hypoxic TPZ C10 to hypoxic BTO C10 using murine SCCVII cell line. In kind it is functional, Mus musculus.
Data set [5] relates to HT-29. Put plainly: Inhibitory concentration against human adenocarcinoma HT-29 cell line under hypoxic condition. The format is functional, cell-based. In outline:
as §1

In data set [6] the test system is HT-29. Description: Inhibitory concentration against human adenocarcinoma HT-29 cell line under aerobic condition. In kind it is functional, cell-based. A digest of the protocol:
as §1

The subject of data set [7] is HT-29. Put plainly: Interexperimental ratio of hypoxic TPZ C10 to hypoxic BTO C10 using human adenocarcinoma HT-29 cell line. In kind it is functional.
Data set [8] is described as follows: Interexperimental difference between the hypoxic and aerobic cytotoxicity using human adenocarcinoma HT-29 cell line. The format is functional.
Data set [9] in a line: Interexperimental difference between the hypoxic and aerobic cytotoxicity using murine SCCVII cell line. The format is functional, SCC-7.
The nature of data set [10]: Concentration required to reduce plating efficiency to 10 percent of controls, under aerobic conditions in mouse SCCVII tumor cells. The format is functional, SCC-7. A digest of the protocol: (§2)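 SCCVII cells plated in glass dishes (2×10^5 to 1×10^6 per dish) 1–2 days ahead. Drug freshly dissolved, given in complete medium for 1 h at 37 °C with shaking. Hypoxia (<200 ppm O2) by repeated evacuation/flushing with 95% N2 + 5% CO2; aerobic controls flushed with 95% air + 5% CO2. Cells washed, trypsinized, replated. Crystal violet stain after 10–14 days, >50-cell colonies scored. C10 is the concentration giving 10% of control plating efficiency.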

Data set [11] can be described thus: Concentration required to reduce plating efficiency to 10 percent of controls, under hypoxic conditions in mouse SCCVII tumor cells. In kind it is functional, SCC-7. A digest of the protocol: as §2
Data set [12] is described as follows: Intraexperimental ratio of hypoxic TPZ C10 to hypoxic BTO C10 in mouse SCCVII tumor cells. In kind it is functional, SCC-7. A digest of the protocol: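 Computed within each experiment from the clonogenic SCCVII assay (1 h drug exposure, hypoxia <200 ppm O2 by gas evacuation/flushing, colony counting after 10–14 days). RHT = C10 of TPZ under hypoxia divided by C10 of the analogue under hypoxia.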

A short description of data set [13]: Intraexperimental difference between the hypoxic and aerobic cytotoxicity in mouse SCCVII tumor cells. In kind it is functional, SCC-7. A digest of the protocol:
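Clonogenic SCCVII survival after 1 h drug exposure at 37 °C, either hypoxic (<200 ppm O2, 95% N2/5% CO2) or aerobic (95% air/5% CO2). Colonies of >50 cells counted after 10–14 days. HCR = aerobic C10 / hypoxic C10, with both values from the same experiment.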

Molecules are shown by their SMILES.

Results on eight molecules are retold here after ChEMBL document CHEMBL1145015, “Structure-activity relationships of 1,2,4-benzotriazine 1,4-dioxides as hypoxia-selective analogues of tirapazamine” (J Med Chem, 2003).

The term logP denotes a log measure of how a compound divides between an organic and an aqueous phase. Read a high logP as a more lipophilic compound. In general, IC50 refers to the concentration that inhibits the measured activity by half. Lower therefore signals greater potency in that assay.

As to `Nc1n[n+]([O-])c2ccccc2[n+]1[O-]` [TIRAPAZAMINE], in data set [1], the logP was -0.34. The IC50 in the data set on SCC-7 [2] is 2.4 µM; in the data set with SCC-7 [3], 71.7 µM; in the data set on HT-29 [5], 5.3 µM; with HT-29 [6], 196 µM. The RHT (in the data set on SCC-7 [4]; with HT-29 [7]; in data set [12]) was 1 throughout. Moreover, the HCR in data set [8] is listed as 37; in data set [9], 32.9; in [13], 258. For the same molecule, the C10 in data set [10] was determined as 2644 µM; in data set [11], 10.2 µM.
As to `Nc1n[n+]([O-])c2cc(C(F)(F)F)ccc2[n+]1[O-]`, the logP in [1] was 0.81. Moreover, the IC50 in the data set on SCC-7 [2] was determined as 0.92 µM; with SCC-7 [3], 23.9 µM; in the data set with HT-29 [5], 2.1 µM; in the data set with HT-29 [6], 79.1 µM. Besides, the RHT in the data set on SCC-7 [4] is listed as 2.6; in the data set with HT-29 [7], 2.5; in data set [12] it was 1.1. For the same molecule, the HCR in data set [8] amounted to 35.7; in data set [9], 27.7; in data set [13], 33.3. The C10 was found to be 305 µM in data set [10] and 9.14 µM in [11].
Consider `Nc1n[n+]([O-])c2ccc(Cl)cc2[n+]1[O-]`, for which the IC50 in the data set on SCC-7 [2] was 0.98 µM; in the data set on SCC-7 [3], 21.1 µM; in the data set on HT-29 [5], 1.3 µM; in the data set with HT-29 [6], 41.2 µM. For the same molecule, the RHT with SCC-7 [4] is recorded as 2.4; with HT-29 [7], 4.1; in data set [12] it was 1.6. Also, the HCR was found to be 33 in [8], 22.5 in data set [9] and 21.6 in data set [13]. Further, the results for the C10 in [10] and in data set [11] were 140 µM and 6.47 µM, respectively.
For `Nc1n[n+]([O-])c2cc(F)ccc2[n+]1[O-]`, the IC50 with SCC-7 [2] came out at 1.1 µM; in the data set on SCC-7 [3], 17.6 µM; in the data set with HT-29 [5], 1.87 µM; in the data set with HT-29 [6] it was 47.8 µM. The figures for the RHT (in the data set on SCC-7 [4]; in the data set with HT-29 [7]; in data set [12]) were 2.2, 2.8 and 1.9, respectively. In addition, the HCR is 21.7 in [8], 19.3 in [9] and 70.3 in [13]. Further, the C10 in [10] worked out at 381 µM; in data set [11], 5.41 µM.
Turning to `CN(C)c1cccc2c1[n+]([O-])c(N)n[n+]2[O-]`, the IC50 worked out at 12.2 µM in the data set on SCC-7 [2], 2.1 µM with SCC-7 [3], 23.3 µM in the data set on HT-29 [5] and 4.2 µM in the data set with HT-29 [6]. Also, the RHT stood at 0.2 with SCC-7 [4], 0.2 in the data set on HT-29 [7] and 0.39 in data set [12]. Moreover, the HCR in [8] was 0.18; in [9], 0.18; in [13] it was 1.2. Further, the C10 in data set [10] is 30.5 µM; in [11], 25.8 µM.
Regarding `Nc1n[n+]([O-])c2c(F)cccc2[n+]1[O-]`, the IC50 was 1.2 µM in the data set on SCC-7 [2], 23.7 µM in the data set with SCC-7 [3], 2.1 µM in the data set with HT-29 [5] and 8.7 µM in the data set with HT-29 [6]. The RHT came out at 1.9 with SCC-7 [4], 2.5 in the data set on HT-29 [7] and 1 in [12]. Moreover, the results for the HCR in [8], in [9] and in data set [13] were 4.1, 13.9 and 13, respectively. Also, the C10 in data set [10] was found to be 132 µM; in data set [11] it was 10.2 µM.
`CS(=O)(=O)c1cccc2c1[n+]([O-])nc(N)[n+]2[O-]` had a logP in [1] of -1.38. Further, the IC50 in the data set with SCC-7 [2] stood at 9.7 µM; in the data set with SCC-7 [3], 15.5 µM; in the data set with HT-29 [5], 15.1 µM; in the data set on HT-29 [6], 69.8 µM. Besides, the results for the RHT (in the data set on SCC-7 [4]; in the data set with HT-29 [7]; in [12]) were 0.2, 0.4 and 0.2, respectively. Besides, the HCR in data set [8] is on record as 4.5; in [9], 1.6; in [13], 6.7. Further, the C10 in data set [10] turned out to be 338 µM; in [11], 50.8 µM.
On to `Nc1n[n+]([O-])c2cc([N+](=O)[O-])ccc2[n+]1[O-]`, for which the IC50 in the data set with SCC-7 [2] amounted to 0.7 µM; in the data set on SCC-7 [3] it was 2.8 µM; in the data set with HT-29 [5], 0.79 µM; with HT-29 [6], 14.1 µM. Moreover, the RHT came out at 3.4 in the data set on SCC-7 [4], 6.7 with HT-29 [7] and 1.9 in data set [12]. The values for the HCR in data set [8], in data set [9] and in data set [13] were 14.8, 4.1 and 6.8, respectively. Besides, the C10 worked out at 36.3 µM in data set [10] and 5.37 µM in data set [11].
